Rows were chosen to be rich in hits. Some 3.9% of all compounds tested hit in one or more screens of this group.
CHRM1 antagonist – blocks human M1 muscarinic receptor; P11229; CHO-K1 hM1, Fluo-8 calcium fluorescence, ACh EC80 antagonist; inhibition, % at 3 µM; 360,000 compounds, 1.3% hits; AID 588852;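 active = percent inhibition above its own plate's cutoff, namely the mean of that plate's compound wells plus 3 SD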;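 also: peak over basal fluorescence ratio during 140 s after agonist addition; 0% = ACh EC80 plus DMSO and 100% = DMSO alone without agonist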
CHRM1 agonist – activates human CHRM1 receptor. CHO-K1 hM1, Fluo-8 calcium fluorescence, agonist mode; 0% DMSO, 100% acetylcholine EC100. activation, % at 3 µM. 360,000 compounds, 0.33% hits. P11229. AID 588814;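 active = activation above the run's mean compound activation plus 3 SD, cut at about 16% in these data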;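 also: peak over basal fluorescence ratio within a 140 s kinetic read after compound addition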
m5-HT2A agonist – mouse HTR2A agonism via beta-arrestin recruitment; activation, % at 7.6 µM; 360,000 compounds, 0.66% hits; P35363; CHO-K1 mHTR2A beta-arrestin complementation, luminescence; percent of 30 µM serotonin response; AID 624169;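 active = activation above a run cutoff, the mean activation of all tested compounds plus 3 SD, cut at about 14% in these data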;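 also: 0% = plate median of compound wells and 100% = 30 µM serotonin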
Target sequence (P35363 whole entry, looked up): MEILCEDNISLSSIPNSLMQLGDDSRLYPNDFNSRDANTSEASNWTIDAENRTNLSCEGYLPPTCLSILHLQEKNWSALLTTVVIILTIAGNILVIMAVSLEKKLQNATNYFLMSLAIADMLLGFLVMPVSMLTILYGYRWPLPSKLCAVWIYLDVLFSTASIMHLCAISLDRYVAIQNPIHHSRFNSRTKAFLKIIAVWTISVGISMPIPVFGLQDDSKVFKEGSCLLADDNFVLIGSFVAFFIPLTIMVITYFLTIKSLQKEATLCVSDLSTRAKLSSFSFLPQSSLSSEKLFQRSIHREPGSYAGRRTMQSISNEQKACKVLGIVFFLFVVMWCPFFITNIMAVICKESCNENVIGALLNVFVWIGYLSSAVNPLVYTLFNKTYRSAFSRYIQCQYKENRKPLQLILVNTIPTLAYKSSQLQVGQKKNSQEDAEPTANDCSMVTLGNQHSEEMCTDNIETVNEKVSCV
TAAR1 ag – agonists of human TAAR1. Q96RJ0. CHO RD-HGA16 TAAR1, Fluo-8 calcium fluorescence; vehicle wells 0%, saturating PEA agonist 100%. activation, % at 3 µM. 360,000 compounds, 0.99% hits. AID 624467;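 active = activation above the mean activation of all test compounds in the run plus 3 SD, cut at about 38% in these data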
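Repeats: no replicates (n 1) | Material: CHO-derived RD-HGA16 cells with stable Gα16 and human TAAR1 | Technique: Kinetic Fluo-8 calcium fluorescence | Schedule: 17-24 h seeding, 75 min 37 °C dye, 30 min RT | Evaluation: % activation from peak over basal fluorescence ratio, DMSO-to-PEA scaled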
M1 PAM – human CHRM1 positive allosteric modulation; P11229; CHO-K1 hM1, Fluo-8 calcium fluorescence, ACh EC20; 0% = ACh EC20, 100% = maximal ACh; activation, % at 3 µM; 360,000 compounds, 0.088% hits; AID 588819; in the data active = activation above about 19%, passing the limit was not always enough
TAAR1 antag – human TAAR1 antagonism | Q96RJ0 | CHO RD-HGA16 TAAR1, Fluo-8 calcium fluorescence, antagonist | inhibition, % at 3 µM | 360,000 compounds, 1.5% hits | AID 624466;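 active = inhibition above a per-plate cutoff, the mean inhibition of test compounds on that plate plus 3 SD, cut at about 49% in these data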;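 also: 0% = DMSO plus EC80 beta-PEA response and 100% = DMSO alone without agonist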
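Assay system: RD-HGA16 CHO cells with stable hTAAR1 and Gα16 / Reagent: EC80 β-phenethylamine stimulus / Doses: 3 µM, single point / Timing: dye loading 75 min at 37 °C, then 30 min room temperature / Measured by: Fluo-8 intracellular calcium dye fluorescence, real-time kinetic reads / Controls: vehicle wells and EC80 agonist wells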
TAAR1 ag conf – human TAAR1 agonism, confirmed; activation, % at 3 µM; shares compounds with TAAR1 ag; 2,400 compounds, 82% hits; AID 651783; CHO RD-HGA16 TAAR1, Fluo-8 calcium fluorescence; scaled: DMSO 0%, maximal phenethylamine 100%;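 active = activation above a cutoff set at the run's mean compound activation plus 3 SD, cut at about 39% in these data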
Ga16 nonsel ag – counter-screen for TAAR1 agonists: nonselective agonists in parental cells. shares compounds with TAAR1 ag. CHO-Ga16 parental, Fluo-8 calcium fluorescence; normalized to maximal ATP response, DMSO zero. activation, % at 3 µM. 2,400 compounds, 50% hits;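 active = activation above the run cutoff, the mean activation over all tested wells plus 3 SD, cut at about 12% in these data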;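 also: 0% = DMSO wells and 100% = maximal ATP response on the peak over basal ratio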
TAAR1 desens – counter-screen for human TAAR1 agonists: agonists that desensitize TAAR1; shares compounds with TAAR1 ag; CHO RD-HGA16 hTAAR1, Fluo-8 calcium, beta-PEA response inhibition; inhibition, % at 3 µM; 2,400 compounds, 46% hits; AID 651951;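 active = inhibition above the run cutoff, the mean inhibition of all test compounds plus 3 SD, cut at about 49% in these data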;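 also: beta-PEA stimulus applied at its EC80; loss of beta-PEA calcium signal after compound pretreatment read as receptor desensitization; 0% = DMSO with beta-PEA at EC80 and 100% = DMSO alone without agonist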
Ga16 antag count – counter-screen for TAAR1 agonists: nonselective Ga16 antagonists; shares compounds with TAAR1 ag; CHO-Ga16 ATP-induced calcium, Fluo-8 fluorescence; inhibition, % at 3 µM; 2,400 compounds, 39% hits;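 active = inhibition above the plate's mean compound inhibition plus 3 SD, computed per plate, cut at about 22% in these data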;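 also: 0% = EC80 ATP with DMSO and 100% = DMSO wells without ATP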
* hit, by the source's call; . = no result given.

SMILES | CHRM1 antagonist | CHRM1 agonist | m5-HT2A agonist | TAAR1 ag | M1 PAM | TAAR1 antag | TAAR1 ag conf | Ga16 nonsel ag | TAAR1 desens | Ga16 antag count
CC(C)c1ccc(-c2c(NCCc3ccccc3)c(=O)c2=O)cc1 | -18 | -3 | -4 | 49* | 21 | -4 | 37 | 2 | 13 | 9
COC(=O)c1ccc(OCC(O)CNCC(c2ccc(OC)cc2)N(C)C)c(OC)c1 (configuration not stated) | 12 | -12 | -5 | -3 | -11 | 8 | . | . | . | .
CC[C@@H]1CC2=C(C(=O)OC(C)(C)O2)[C@@H](c2ccc(Cl)cc2)O1 | . | . | 2 | -1 | . | -10 | . | . | . | .
O=C(CCCc1ccccc1)Nc1cccc2c1CCCC2 | 4 | -5 | -5 | 55* | -2 | 71* | 6 | 5 | 9 | 18
COc1ccc(C(OCC(O)CNCCc2ccc(S(N)(=O)=O)cc2)c2ccc(OC)cc2)cc1 (configuration not stated) | 18 | -10 | 0 | 3 | -11 | -7 | . | . | . | .
Cc1ccc(CN2CCNC(=O)C2CC(=O)N(C)CCc2ccccc2)cc1 (configuration not stated) | 23 | -2 | -1 | 59* | -9 | -11 | 78* | 0 | 37 | 0
Cn1c(SCC(=O)NC(=O)Cc2ccccc2)nnc1-c1ccc(F)cc1 | 10 | -3 | -2 | 5 | -4 | -17 | . | . | . | .
CC1Nc2ncnc(N3CCc4ccccc4C3)c2N(Cc2ccc(Br)cc2)C1=O (configuration not stated) | -5 | -5 | -4 | 83* | -5 | 32 | 33 | 2 | 4 | 13
O=C(Cc1nnc(NC(=O)Nc2ccc(F)cc2)s1)Nc1ccccc1 | -9 | -5 | 3 | 54* | 10 | 20 | 65* | 13* | 68* | 9
OCCN(CC#CC(O)(c1ccccc1)c1cccc(F)c1)CCO (configuration not stated) | -16 | -8 | 0 | 3 | 10 | -15 | . | . | . | .
CCOc1ccc2cc(C3CC(c4ccco4)=NN3S(C)(=O)=O)c(=O)[nH]c2c1 (configuration not stated) | -20 | -3 | -1 | 3 | 3 | -22 | . | . | . | .
O=C(O)CC(NC(=O)C1c2ccccc2Oc2ccccc21)c1ccc(OC2CCCC2)cc1 (configuration not stated) | -1 | -7 | 2 | 58* | 4 | -12 | 83* | 49* | 12 | 0
Cc1ccc(NC(=O)c2sc(N)nc2-c2ccccc2)cc1C | -3 | -10 | -6 | 0 | 8 | -13 | . | . | . | .
O=C(Nc1cccnc1)c1ccc(Cl)c(S(=O)(=O)N2CCCCC2)c1 | 0 | 1 | 0 | 6 | -3 | -7 | . | . | . | .
OC(c1ccccc1)(c1ccccc1)C1CCN(CCCOc2ccc(C(F)(F)F)cc2)CC1 | . | . | . | 43* | . | 38 | 9 | 19* | 17 | 38*
COC(=O)c1cccc(-n2sc3ccccc3c2=O)c1 | 18 | 1 | 10 | 63* | -10 | 33 | 50* | 22* | 28 | 15
NS(=O)(=O)c1ccc(NC(=O)COC(=O)c2cnccn2)cc1 | -4 | -2 | -4 | 0 | 9 | -16 | . | . | . | .
CS(=O)(=O)Oc1ccc(/C=N/NC(=O)c2ccncc2)cc1 | -7 | -5 | -2 | 6 | 0 | -20 | . | . | . | .
O=C(Cc1n[nH]c(=O)[nH]c1=O)N/N=C/c1ccccc1 | 10 | -3 | 1 | 66* | -2 | 19 | 74* | 0 | 55* | 10
